Rows were chosen to be rich in hits. Some 5.1% of all compounds tested hit in one or more screens of this group.
STAT1 act: activators of IFN-gamma induced STAT1 signaling. NIH 3T3 STAT1-luciferase reporter, luminescence; 100% = IFN-gamma alone, no compound. activation (% of control), % at 5.5 µM. 2.6% of 200,000 active;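 active means activation above the screen-wide mean activation plus 3 SD, cut at about 130% in these data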
STAT3 blocker: reduces IL-6 driven STAT3 reporter signal | U3A cells, IL-6 STAT3-luciferase reporter, luminescence; host cell line lacks STAT1 | inhibition, % at 5.5 µM | 0.89% of 190,000 active | AID 862;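 active means inhibition above the mean inhibition across all screened compounds plus 3 SD, cut at about 44% in these data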
STAT1 inh: STAT1 signaling inhibition | NIH 3T3 STAT1-luciferase reporter, IFN-gamma, luminescence | inhibition, % at 5.5 µM | 0.35% of 200,000 active | AID 920;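 active means inhibition above a set limit, the mean inhibition across all tested compounds plus 3 SD, cut at about 34% in these data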
STAT3 activator: activators of IL-6 induced STAT3 signaling | activation (% of control), % at 5.6 µM | 0.91% of 190,000 active | U3A cells, IL-6 STAT3-luciferase reporter, luminescence; 100% = signal with IL-6 EC80 alone;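 active means activation above the screen-wide mean of compound activation plus 3 SD, cut at about 130% in these data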
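Material: STAT3-luciferase reporter U3A cells. Controls: IL-6-treated wells, 100% activation. Read-out: % activation versus median of IL-6-stimulated wells. Probe or stimulus: IL-6 stimulus at 33 ng/mL final. Timing: compound 1 h, then IL-6 6 h at 37 °C. Signal: reporter luminescence signal.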
NF-kB expr up: compounds increasing NF-kB expression in human neuronal cells; NF-kB reporter expression; active compounds read high; fold change at 12.5 µM; 1.6% of 190,000 active; in the data active means fold change above about 3.3
APP 5'UTR act: activates APP 5'UTR luciferase reporter | 1% of 190,000 active | SH-SY5Y APP 5'UTR luciferase reporter, luminescence; zero percent = DMSO vehicle wells | activation, % at 2 µM;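 active means activation above a set limit, based on mean plus 3 SD of controls, cut at about 140% in these data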
Of the large screens only hits and unclear results are named; the others gave an inactive call.

Cn1c(SCC(=O)NCc2ccc(F)cc2)nc2c([nH]c3ccccc32)c1=O	STAT3 activator 133.3
C=CCn1c(N)c(C(=O)Nc2ccccc2OC)sc1=S	none
CCC(C)N=C1Sc2nc3ccc(C)cc3cc2CN1CCOC (stereo not given)	none
O=c1c(=NNc2ccccc2Cl)c(=O)c2ccccc12	APP 5'UTR act 153.8
Cc1nnc(-n2ncc(C#N)c2N)c2nn(-c3ccccc3F)c(C)c12	none (no result: NF-kB expr up)
O=C(Cn1cnc2ccccc21)N/N=C/c1ccccc1[N+](=O)[O-]	none
Cc1nn(-c2nc3ccccc3s2)c(C)c1Oc1ccccc1O	APP 5'UTR act 184.4
Oc1ccc2c(c1)oc1cc(O)ccc12	NF-kB expr up 7
Cc1nonc1C1CCCN1Cc1nc(-c2ccccc2Cl)oc1C (stereo not given)	none
CNc1ncc(C(=O)c2ccc(Cl)c(Cl)c2)s1	NF-kB expr up 4.3
COc1ccc(-c2csc(=Nc3c(C)n(C)n(-c4ccccc4)c3=O)n2C(C)(C)C)cc1	none
O=C(N/N=C\CCc1ccccc1)c1ccco1	STAT1 act 134
O=C(Nc1ncc(Cc2cccc(Cl)c2)s1)c1cccs1	none
CCOCCCNC(=O)c1ccc2c(c1)OCO2	none
O=C(c1cc2ccccc2o1)c1cccs1	STAT1 act 145 (no result: APP 5'UTR act)
CCc1cc2c(Sc3nc4ccccc4s3)ncnc2s1	STAT1 act 142.4, STAT3 activator 177.7
COc1ccc2c(c1)CCc1c(C(=O)NCc3ccco3)noc1-2	STAT1 act 129
Cc1ccccc1-c1cnn(-c2cccc([N+](=O)[O-])c2)c1N	none
CN(CCC#N)C(=O)COC(=O)c1ccc(Cl)c(S(=O)(=O)N(C)c2ccccc2)c1	none
CN(C)S(=O)(=O)c1ccc(C(=O)Nc2ccc(Cl)cc2)cc1	none
N#C/C(=C\c1ccc(OCC(N)=O)cc1)c1ccccc1	none
Cn1c(SCc2nc3ccccc3c(=O)[nH]2)nc2ccccc21	none
CCSc1nnc(NC(=O)C2Cc3ccccc3CN2S(=O)(=O)CC)s1 (stereo not given)	none
N#CC1=C2Sc3ccccc3N2CCCC1=O	none
COc1nc(N/N=C/c2ccccc2F)nc(N2CCCCC2)n1	none
O=C1OC(Nc2cc(Br)cc3cccnc23)c2ccccc21 (stereo not given)	STAT3 activator 133
CCOC(=O)c1[nH]cnc1C(=O)Nc1ccc(Cl)cc1	none
CN(C(=O)c1cccnc1)c1nnc(-c2ccccn2)s1	STAT1 act 135.9
O=C(Nc1ccc2oc(-c3ccccc3)nc2c1)c1cccnc1	none
N#C/C(=C\c1ccc(Sc2ccccc2)o1)c1nc2ccccc2[nH]1	APP 5'UTR act 139
COC(=O)Cn1c(C)nc2ccccc21	none
CCOC(=O)c1c(C)c(C(=O)Nc2ccc3c(c2)OCCO3)c(C)n1C	none
COCCCNC(=O)COc1ccc(Br)cc1Cl	STAT1 act 139.3
Cc1ccc(C(=O)N/N=c2\sc3ccccc3n2C)cc1	none
Cn1/c(=N/NC(=O)c2ccccc2F)sc2ccccc21	STAT1 act 149
COc1ccccc1-c1noc(-c2cccs2)n1	STAT1 act 130, NF-kB expr up 3.8
CN1CCN(C(=S)NCCc2ccccc2)CC1	none
COc1ccc(OC(=O)c2ccncc2)cc1	none
O=C(Nc1ccc(N2CCCCC2)cc1)C(Cl)c1ccccc1 (stereo not given)	none
Cc1cc(=O)[nH]c(S/C=C/c2ccccc2)n1	NF-kB expr up 4.1
Brc1ccc(-c2nnc(-c3cccnc3)c3conc23)cc1	STAT3 activator 134 (no result: NF-kB expr up)
CC(=O)OC1C2CCC1C([N+]1(C)CCCCC1)CC2 (stereo not given)	none
Cc1cccc(S(=O)(=O)N2CCC(CO)(Cc3ccccc3)CC2)c1	none
CC1CC1C(=O)OCC(=O)Nc1ccc(N=Nc2ccccc2)cc1 (stereo not given)	STAT1 act 148, NF-kB expr up 5.9, APP 5'UTR act 143
CCn1c(Sc2ccc([N+](=O)[O-])cn2)nnc1-c1ccco1	none
O=C(Nc1ccc(N2CCCCC2)cc1)c1ccccn1	STAT3 blocker 110, STAT1 inh 96
CC(C)(C)NC(=O)C(c1cccs1)N(C(=O)c1csnn1)c1ccccc1F (stereo not given)	none
N/C(=N\OC(=O)c1cccc([N+](=O)[O-])c1)c1cccnc1	none
COc1ccc(C(=O)Cc2cc(OC)c(OC)cc2[N+](=O)[O-])c(OC)c1	none
O=C(Cc1csc(Nc2nc(=S)[nH]c3ccccc23)n1)N1CCN(c2cccc(C(F)(F)F)c2)CC1	STAT3 activator 134.8
Cc1cccnc1Nc1nc(-c2ccc(O)c(O)c2)cs1	STAT1 act 130, NF-kB expr up 3.6
O=C(CN1CCc2ccccc21)NC(=O)NCc1ccco1	STAT3 activator 135.4
COc1ccccc1N(C)S(=O)(=O)c1ccc(C(=O)Nc2nc(C)cs2)cc1	none
O=C(Nc1ccc2c(c1)OCO2)c1ccc2c(c1)OCO2	STAT1 act 132, NF-kB expr up 8, APP 5'UTR act 138
O=C(Nc1nc2cc3c(cc2s1)OCCO3)c1ccncc1	STAT1 act 132.3, APP 5'UTR act 153.4
CCN1CCc2nc(NC(=O)c3ccccc3)sc2C1	STAT1 act 147
COc1ccc(C2CC(=O)Nc3n[nH]c(-c4ccccc4)c32)cc1OC (stereo not given)	none
O=C(NCCN1C(=O)C2C3C=CC(C3)C2C1=O)Nc1ccc(Br)cc1 (stereo not given)	STAT1 act 141 (no result: APP 5'UTR act)
COC(=O)c1cc(-c2cccs2)[nH]n1	none
CCC(=O)Nc1cc2nn(-c3ccccc3)nc2cc1Cl	STAT1 act 144
O=C(COC(=O)c1ccc(Br)o1)Nc1ccc(S(=O)(=O)N2CCCC2)cc1	none
O=C(/C=C/c1ccccc1[N+](=O)[O-])Nc1ccccc1	NF-kB expr up 8.32, APP 5'UTR act 172.3
Clc1ccc(-n2ncc3c(NCc4cccs4)ncnc32)cc1	STAT1 act 134
O=C(OCC(=O)N1CCCC1)c1ccc(S(=O)(=O)Nc2ccccc2)cc1	none
CCC1CCc2c(sc(NC(=O)c3ccco3)c2C(N)=O)C1 (stereo not given)	STAT1 act 130.6
CC1CCC/C(=C\Nc2ccc(C(=O)O)cc2)C1=O (stereo not given)	STAT1 act 149, NF-kB expr up 3.8, APP 5'UTR act 139
CC(=O)N1N=C(c2ccc(C)o2)CC1c1cccc(F)c1 (stereo not given)	none
